Experimental findings from ChEMBL document CHEMBL4422693, “Antifungal Phenylpropanoid Glycosides from Lippia rubella” (J Nat Prod, 2019) are described below.

The term MIC denotes the least concentration at which growth counts as inhibited. The low end stands for greater potency, the high end for weaker potency. Usually HC50 stands for the concentration that lyses half of the red blood cells. A lower HC50 goes with stronger haemolysis.

Converted amounts (≈) assume the structure as drawn.

In data set [1] the test system is Candida parapsilosis. The data set can be described thus: Antifungal activity against Candida parapsilosis ATCC 22019 after 48 hrs by micro broth dilution method. As to conditions: Lodderomyces parapsilosis, ATCC 22019, 48 h. (In general: Broth dilution looks for growth in wells or tubes with falling amounts of substance.)
Data set [2] has as its system Erythrocyte. The data set can be described thus: Hemolytic activity in human RBC at MIC after 1 hr by spectrophotometric method. It is filed as ADME, cell-based. The gist of the method:
(§1)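 Sample solutions (2000 to 15.6 μg/mL before mixing) were incubated with a 4% human O+ erythrocyte suspension in PBS (1:4 by volume) for 1 h at 37 °C. PBS was then added, and lysis was read at 590 nm. PBS served as the negative control and water as the positive control.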

Data set [3] is described as follows: Hemolytic activity in human RBC after 1 hr by spectrophotometric method. The note with it: human red blood cells (erythrocytes). Format: ADME, cell-based, Erythrocyte. The gist of the method: as §1
The subject of data set [4] is Cryptococcus neoformans. The data set can be described thus: Antifungal activity against Cryptococcus neoformans isolate T1444 assessed as FIC index after 48 hrs in presence of amphotericin B by micro broth dilution method. It is filed as functional. The gist of the method:
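Checkerboard dose matrix in microplates. Sample and amphotericin B were each used below their single-agent MICs. Inoculum was 10^3 cells/mL, incubated at room temperature for 48 h. Growth was read visually and confirmed with resazurin. FIC for each agent is the MIC in combination divided by the MIC alone, and FICindex is the sum of the two FICs. Synergy is <0.5, additive is >0.5 to ≤1, and antagonism is >4.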

Data set [5] relates to Candida albicans. The data set can be described thus: Antimicrobial activity against Candida albicans ATCC 10231 after 48 hrs by microbroth dilution method. It is filed as functional. The note with it: ATCC 10231, 48 h. The gist of the method: (§2)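 CLSI M27-A broth microdilution. Fungi at 10^6 cells/mL were grown in fresh BHI medium with samples at 1 pg/mL to 1 mg/mL, at 37 °C for 48 h. Growth was read daily by visible turbidity. MIC was the lowest concentration preventing growth. Inhibition was confirmed with resazurin (5 mg/100 mL PBS, pH 7.2) after a further 3 h at 37 °C. Amphotericin B was the positive control.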

The test system of data set [6] is Cryptococcus neoformans. The data set can be described thus: Antifungal activity against Cryptococcus neoformans isolate T1444 after 48 hrs by micro broth dilution method. Format: functional. The note with it: isolate T1444, 48 h. In short, it runs like this:
as §2

The test system of data set [7] is Cryptococcus neoformans. The data set can be described thus: Antifungal activity against Cryptococcus neoformans ATCC 24067 after 48 hrs by micro broth dilution method. Format: functional. The note with it: ATCC 24067, 48 h. The gist of the method: as §2
In data set [8] the test system is Candida parapsilosis. The experiment in a line: Antifungal activity against Candida parapsilosis ATCC 22019 after 24 hrs by micro broth dilution method. It is filed as functional. As to conditions: Lodderomyces parapsilosis, ATCC 22019, 24 h.

In the case of `C[C@@H]1O[C@@H](OC[C@H]2O[C@@H](OCCc3ccc(O)c(O)c3)[C@H](O)[C@@H](O)[C@@H]2OC(=O)/C=C/c2ccc(O)c(O)c2)[C@H](O)[C@H](O)[C@H]1O` [FORSYTHIASIDE], the MIC in data set [1] is greater than 125 mg/L; in data set [5], greater than 125 mg/L; in data set [6], 31.2 mg/L (≈ 50 µM); in data set [7] it was 31.2 mg/L (≈ 50 µM). Further, the Activity entry in data set [2] is reported as “Non-Toxic”. In addition, the concentration for 50% haemolysis (HC50) at 1 h in data set [3] was 1000 µg/mL. Moreover, the “fractional inhibitory concentration index (FICI)” value in data set [4] is given as 0.5.

For the molecule `C[C@@H]1[C@H](O)[C@@H](C)/C=C/C=C/C=C/C=C/C=C/C=C/C=C/[C@H](O[C@@H]2O[C@H](C)[C@@H](O)[C@H](N)[C@@H]2O)C[C@@H]2O[C@](O)(C[C@@H](O)C[C@@H](O)[C@H](O)CC[C@@H](O)C[C@@H](O)CC(=O)O[C@H]1C)C[C@H](O)[C@H]2C(=O)O` [AMPHOTERICIN B], the MIC in data set [1] worked out at 0.125 mg/L (≈ 0.135 µM); in data set [5], 0.25 mg/L (≈ 0.271 µM); in data set [6] it was 0.125 mg/L (≈ 0.135 µM); in data set [7] it was 0.125 mg/L (≈ 0.135 µM).

For `COc1ccc(-c2cc(=O)c3c(O)cc(O[C@@H]4O[C@H](CO[C@@H]5O[C@@H](C)[C@H](O)[C@@H](O)[C@H]5O)[C@@H](O)[C@H](O)[C@H]4O)cc3o2)cc1` [ACACIIN], the minimal inhibitory concentration (MIC) in data set [1] is greater than 125 mg/L; in data set [5], greater than 125 mg/L; in data set [6], 125 mg/L (≈ 211 µM).

Turning to `C[C@@H]1O[C@@H](O[C@@H]2[C@@H](O)[C@H](OCCc3ccc(O)c(O)c3)O[C@H](CO)[C@H]2OC(=O)/C=C/c2ccc(O)cc2)[C@H](O)[C@H](OC(=O)/C=C/c2ccc(O)c(O)c2)[C@H]1O`, the MIC in data set [5] is greater than 125 mg/L; in data set [6], 125 mg/L (≈ 162 µM); in data set [8], greater than 125 mg/L.

In the case of `C[C@@H]1O[C@@H](O[C@@H]2[C@@H](O)[C@H](OCCc3ccc(O)c(O)c3)O[C@H](CO)[C@H]2OC(=O)/C=C/c2ccc(O)c(O)c2)[C@H](O)[C@H](O)[C@H]1OC(=O)/C=C/c1ccc(O)c(O)c1`, the MIC was 125 mg/L (≈ 159 µM) in data set [1], greater than 125 mg/L in data set [5] and 15.6 mg/L (≈ 19.8 µM) in data set [6].

`C[C@@H]1O[C@@H](O[C@@H]2[C@@H](O)[C@H](OCCc3ccc(O)c(O)c3)O[C@H](CO)[C@H]2OC(=O)/C=C/c2ccc(O)c(O)c2)[C@H](O)[C@H](O)[C@H]1O` [ACETOSIDE]: the minimum inhibitory concentration (MIC) in data set [1] was 125 mg/L (≈ 200 µM); in data set [5] it was greater than 125 mg/L; in data set [6] it was 62.5 mg/L (≈ 100 µM); in data set [7] it was 62.5 mg/L (≈ 100 µM). The Activity result in data set [2] is “Non-Toxic”. This molecule also showed an HC50 at 1 h in data set [3] of 1000 µg/mL. For the same molecule, in data set [4], the “fractional inhibitory concentration index (FICI)” value is listed as 0.72.

For the molecule `C[C@@H]1O[C@@H](OC[C@H]2O[C@@H](OCCc3ccc(O)c(O)c3)[C@H](O)[C@@H](O[C@@H]3O[C@@H](C)[C@H](O)[C@@H](O)[C@H]3O)[C@@H]2OC(=O)/C=C/c2ccc(O)c(O)c2)[C@H](O)[C@H](O)[C@H]1O` [POLIUMOSIDE], the minimum inhibitory concentration (MIC) in data set [1] was greater than 125 mg/L; in data set [5], greater than 125 mg/L; in data set [6] it was 62.5 mg/L (≈ 81.1 µM).

`C[C@@H]1O[C@@H](O[C@@H]2[C@@H](O)[C@H](OCCc3ccc(O)c(O)c3)O[C@H](COC(=O)/C=C/c3ccc(O)c(O)c3)[C@H]2O)[C@H](O)[C@H](O)[C@H]1O` [ISOACTEOSIDE] showed an MIC in data set [6] greater than 125 mg/L.
